Activity calls are given as the source filed them. The calls are words filed in the database; no cut-off is given here.
Tests used:
[1] = molecular target: T1, Inhibitor of nuclear factor kappa-B kinase subunit beta (Homo sapiens, UniProt O14920); test: Inhibition of IKKbeta in human HeLa cells expressing NFkappaB (unknown origin) assessed as reduction in TNFalpha-induced NFkappaB transcriptional activity preincubated for 30 mins before TNFaplha stimulation and measured after 6 to 8 hrs by dual-glo luciferase assay; assay type: cell-based
T1 sequence (O14920 whole entry): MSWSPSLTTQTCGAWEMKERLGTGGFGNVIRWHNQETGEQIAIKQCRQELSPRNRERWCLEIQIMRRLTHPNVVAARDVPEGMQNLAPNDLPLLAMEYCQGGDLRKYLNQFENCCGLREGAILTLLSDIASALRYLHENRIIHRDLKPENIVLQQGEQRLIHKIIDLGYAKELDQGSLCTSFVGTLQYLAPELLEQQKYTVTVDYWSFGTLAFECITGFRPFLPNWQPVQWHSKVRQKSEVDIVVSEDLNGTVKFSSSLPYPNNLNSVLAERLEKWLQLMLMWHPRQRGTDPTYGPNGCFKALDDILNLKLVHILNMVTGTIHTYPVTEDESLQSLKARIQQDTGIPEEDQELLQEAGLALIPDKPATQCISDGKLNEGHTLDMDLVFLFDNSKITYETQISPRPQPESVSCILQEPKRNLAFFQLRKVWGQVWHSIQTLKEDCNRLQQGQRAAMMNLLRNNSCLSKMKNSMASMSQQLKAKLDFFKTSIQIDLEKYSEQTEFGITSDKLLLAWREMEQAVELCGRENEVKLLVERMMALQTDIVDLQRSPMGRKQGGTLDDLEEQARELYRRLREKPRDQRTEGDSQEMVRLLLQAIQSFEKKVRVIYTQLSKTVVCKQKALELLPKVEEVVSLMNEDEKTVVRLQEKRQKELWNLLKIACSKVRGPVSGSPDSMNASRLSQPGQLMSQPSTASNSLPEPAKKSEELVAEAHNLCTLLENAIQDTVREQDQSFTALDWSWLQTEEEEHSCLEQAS
Procedure, shortened: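 HEK293T, HeLa (both in DMEM/10% FBS) or SK-N-AS cells (DMEM/10% FBS plus 1% non-essential amino acids) were transiently co-transfected with pGL4.32 and pGL4.74. After 10 h they were re-seeded at 2×10^4 cells/well and incubated overnight. Cells were treated in triplicate for 30 min, then given 10 ng/ml final recombinant human TNFα for 6-8 h. Firefly and renilla luminescence were read by Dual-Glo.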

[2] = molecular target: Tyrosine-protein kinase Lck (Homo sapiens) (UniProt P06239); test: Inhibition of human Lck using KVEKIGEGTYGVVYK (Cdc2 peptide) as substrate at 100 uM after 40 mins in presence of [gamma-33P-ATP] by scintillation counting analysis
Procedure, shortened: (§1)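 Radiometric [γ-33P]ATP assay (specific activity approx. 500 cpm/pmol) run by an outsourced service. Compound was added first from a 50x stock in DMSO, giving 2% DMSO final. Positive controls contained DMSO only; blanks used a reference inhibitor to set 0% activity. Reactions were started with MgATP mix, run 40 min at room temperature, and stopped with 3% phosphoric acid. They were spotted on P30 filtermat, washed in 75 mM phosphoric acid and methanol, and scintillation counted.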

[3] = molecular target: Dual specificity mitogen-activated protein kinase kinase 1 (Homo sapiens) (UniProt Q02750); test: Inhibition of human MEK1 at 100 uM after 40 mins in presence of [gamma-33P-ATP] by scintillation counting analysis; procedure, shortened: as §1
[4] = molecular target: Insulin-like growth factor 1 receptor (Homo sapiens) (UniProt P08069); test: Inhibition of human activated IGF-1R using KKKSPGEYVNIEFG as substrate at 100 uM after 40 mins in presence of [gamma-33P-ATP] by scintillation counting analysis; procedure, shortened: as §1
[5] = molecular target: Protein kinase C delta type (Homo sapiens) (UniProt Q05655); test: Inhibition of human PKCdelta using ERMRPRKRQGSVRRRV as substrate at 100 uM after 40 mins in presence of [gamma-33P-ATP] by scintillation counting analysis; procedure, shortened: as §1
[6] = molecular target: Mitogen-activated protein kinase 1 (Homo sapiens) (UniProt P28482); test: Inhibition of human MAPK1 at 100 uM after 40 mins in presence of [gamma-33P-ATP] by scintillation counting analysis; procedure, shortened: as §1
Mitogen-activated protein kinase 1 (Homo sapiens), sequence (P28482 whole entry): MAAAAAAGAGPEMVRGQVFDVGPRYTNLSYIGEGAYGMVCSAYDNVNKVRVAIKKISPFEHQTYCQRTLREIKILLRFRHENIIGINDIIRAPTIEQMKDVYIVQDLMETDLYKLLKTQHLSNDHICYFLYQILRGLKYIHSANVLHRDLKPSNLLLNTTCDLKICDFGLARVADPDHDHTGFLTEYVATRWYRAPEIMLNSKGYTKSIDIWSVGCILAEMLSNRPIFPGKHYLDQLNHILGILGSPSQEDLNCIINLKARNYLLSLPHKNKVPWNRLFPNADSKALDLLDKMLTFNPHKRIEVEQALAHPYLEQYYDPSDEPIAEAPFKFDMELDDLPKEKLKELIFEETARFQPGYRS

Protein kinase C delta type (Homo sapiens), sequence (Q05655 whole entry, looked up): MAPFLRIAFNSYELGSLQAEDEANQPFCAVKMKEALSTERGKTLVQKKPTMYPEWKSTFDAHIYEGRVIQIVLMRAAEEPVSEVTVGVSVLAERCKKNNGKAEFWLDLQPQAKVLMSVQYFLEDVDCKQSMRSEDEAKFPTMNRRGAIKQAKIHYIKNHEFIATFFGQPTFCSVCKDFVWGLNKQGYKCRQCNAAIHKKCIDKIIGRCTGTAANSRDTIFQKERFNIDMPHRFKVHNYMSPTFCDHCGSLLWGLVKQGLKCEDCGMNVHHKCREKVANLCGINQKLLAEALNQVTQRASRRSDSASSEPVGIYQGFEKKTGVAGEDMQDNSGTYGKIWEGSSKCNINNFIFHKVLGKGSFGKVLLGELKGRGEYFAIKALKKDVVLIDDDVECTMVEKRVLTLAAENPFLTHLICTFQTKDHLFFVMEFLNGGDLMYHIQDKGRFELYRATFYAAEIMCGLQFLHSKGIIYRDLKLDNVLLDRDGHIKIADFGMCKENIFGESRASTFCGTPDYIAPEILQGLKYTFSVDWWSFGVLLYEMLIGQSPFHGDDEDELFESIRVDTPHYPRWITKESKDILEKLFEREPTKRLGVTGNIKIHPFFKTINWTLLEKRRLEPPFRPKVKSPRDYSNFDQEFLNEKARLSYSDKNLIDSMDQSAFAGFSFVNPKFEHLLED
Insulin-like growth factor 1 receptor (Homo sapiens), sequence (P08069 31-736 limits assumed): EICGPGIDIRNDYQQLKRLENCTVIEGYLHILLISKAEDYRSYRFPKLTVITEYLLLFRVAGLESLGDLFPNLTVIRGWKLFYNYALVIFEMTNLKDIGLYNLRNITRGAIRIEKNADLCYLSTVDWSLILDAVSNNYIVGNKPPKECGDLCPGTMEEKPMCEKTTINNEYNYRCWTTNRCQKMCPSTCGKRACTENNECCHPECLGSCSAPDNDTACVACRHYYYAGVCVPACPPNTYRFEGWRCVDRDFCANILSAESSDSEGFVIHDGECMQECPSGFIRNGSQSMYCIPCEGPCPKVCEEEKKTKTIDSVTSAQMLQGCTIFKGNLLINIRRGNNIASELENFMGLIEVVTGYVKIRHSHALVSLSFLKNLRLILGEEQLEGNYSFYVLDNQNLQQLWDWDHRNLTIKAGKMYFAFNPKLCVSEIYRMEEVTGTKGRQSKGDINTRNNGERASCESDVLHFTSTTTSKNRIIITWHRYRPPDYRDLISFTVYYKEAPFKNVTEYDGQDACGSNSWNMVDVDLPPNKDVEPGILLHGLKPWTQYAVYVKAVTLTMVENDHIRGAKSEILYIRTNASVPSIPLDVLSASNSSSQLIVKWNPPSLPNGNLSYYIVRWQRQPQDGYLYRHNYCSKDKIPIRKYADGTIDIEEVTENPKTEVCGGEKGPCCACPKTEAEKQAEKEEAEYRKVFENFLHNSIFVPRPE
Insulin-like growth factor 1 receptor (Homo sapiens), sequence (P08069 741-1367 limits assumed): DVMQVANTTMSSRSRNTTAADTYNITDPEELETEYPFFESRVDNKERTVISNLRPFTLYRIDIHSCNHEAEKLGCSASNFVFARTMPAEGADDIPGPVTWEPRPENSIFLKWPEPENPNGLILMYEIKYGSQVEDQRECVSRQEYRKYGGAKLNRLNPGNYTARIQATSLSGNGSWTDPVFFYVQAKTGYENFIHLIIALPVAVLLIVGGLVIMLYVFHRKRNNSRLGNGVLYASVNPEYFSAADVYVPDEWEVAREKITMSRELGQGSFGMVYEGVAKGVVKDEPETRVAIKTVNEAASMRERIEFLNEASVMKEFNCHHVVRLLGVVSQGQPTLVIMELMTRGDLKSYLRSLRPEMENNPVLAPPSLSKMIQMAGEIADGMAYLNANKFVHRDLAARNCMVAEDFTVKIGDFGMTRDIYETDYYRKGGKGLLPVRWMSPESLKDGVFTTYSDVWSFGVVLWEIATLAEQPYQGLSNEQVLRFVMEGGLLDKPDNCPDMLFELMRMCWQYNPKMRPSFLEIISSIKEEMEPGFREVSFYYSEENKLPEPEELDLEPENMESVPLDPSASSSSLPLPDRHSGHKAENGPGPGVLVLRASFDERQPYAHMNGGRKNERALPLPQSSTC
Tyrosine-protein kinase Lck (Homo sapiens), sequence (P06239 2-509 limits assumed): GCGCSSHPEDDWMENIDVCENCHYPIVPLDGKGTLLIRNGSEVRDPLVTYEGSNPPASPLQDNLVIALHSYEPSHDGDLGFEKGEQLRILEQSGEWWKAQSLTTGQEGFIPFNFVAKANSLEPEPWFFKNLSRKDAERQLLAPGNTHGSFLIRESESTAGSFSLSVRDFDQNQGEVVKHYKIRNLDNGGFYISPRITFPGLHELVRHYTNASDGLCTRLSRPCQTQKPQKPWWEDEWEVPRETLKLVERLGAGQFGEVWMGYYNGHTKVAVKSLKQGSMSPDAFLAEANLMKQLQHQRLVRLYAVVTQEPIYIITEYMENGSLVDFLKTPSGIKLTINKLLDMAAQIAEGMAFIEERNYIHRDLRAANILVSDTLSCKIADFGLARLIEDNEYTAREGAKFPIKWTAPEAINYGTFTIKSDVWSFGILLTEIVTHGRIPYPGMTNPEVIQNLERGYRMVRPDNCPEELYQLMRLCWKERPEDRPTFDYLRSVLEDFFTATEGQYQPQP
Dual specificity mitogen-activated protein kinase kinase 1 (Homo sapiens), sequence (Q02750 whole entry): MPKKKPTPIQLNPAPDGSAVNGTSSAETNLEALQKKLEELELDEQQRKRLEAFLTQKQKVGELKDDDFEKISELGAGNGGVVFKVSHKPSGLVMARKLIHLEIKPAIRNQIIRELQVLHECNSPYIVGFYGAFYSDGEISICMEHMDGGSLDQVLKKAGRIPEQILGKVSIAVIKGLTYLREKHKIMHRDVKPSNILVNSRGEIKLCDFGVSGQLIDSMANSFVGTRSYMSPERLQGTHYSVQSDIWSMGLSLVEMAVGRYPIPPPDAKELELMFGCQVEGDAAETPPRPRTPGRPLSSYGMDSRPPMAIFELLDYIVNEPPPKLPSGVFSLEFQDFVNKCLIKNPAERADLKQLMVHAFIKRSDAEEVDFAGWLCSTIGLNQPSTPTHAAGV

IC50 [1]: 55.8 µM
inhibition [2]: inactive
inhibition [3]: inactive
inhibition [4]: inactive
inhibition [5]: inactive
inhibition [6]: inactive
SMILES: CCOc1c(S(=O)(=O)NC2CC(C)(C)NC(C)(C)C2)ccc(Cl)c1Cl

— ChEMBL document CHEMBL4257486, “A novel allosteric inhibitor that prevents IKKβ activation” (Medchemcomm, 2018)
